Measured values taken from ChEMBL document CHEMBL1135591, “Synthesis and characterization of a series of novel monoacylated ascorbic acid derivatives, 6-O-acyl-2-O-alpha-D-glucopyranosyl-L-ascorbic acids, as skin antioxidants” (J Med Chem, 2002).

Columns and labels:
[1] = Free radical scavenging assessed as color reduction of DPPH; format: functional
Outline: (§1)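 DPPH (0.5 mM in ethanol, 1 part) mixed with antioxidant in ethanol/H2O 1:1 (4 parts; 1.25 × 10⁻⁶ to 1.25 × 10⁻³ M solutions); DPPH in reaction 10⁻⁴ M. Room temperature, 20 min; decolorization read at 516 nm. EC50 = concentration giving 50% of blank absorbance, from dose-response curve; mean ± SD of triplicates.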

[2] = Free radical scavenging assessed as 50% reduction in DPPH absorbance (516 nm); format: functional; outline: as §1
[3] = Compound was evaluated for its partition between n-octanol and water(pH 7); format: physicochemical; conditions: buffer
Outline: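 100 mM stock in DMSO diluted to 1 mM in 50 mM potassium phosphate buffer (pH 7.0); 5 mL aqueous solution mixed and partitioned with 5 mL n-octanol. Compound in the octanol phase quantified by HPLC (UV 240 nm). Mean ± SD, n = 6.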

Molecule | EC50 [2] | Distribution percent [3] | Scavenging activity [1]
CCCCCCCCCC(=O)OC[C@H](O)[C@H]1OC(O)=C(O[C@@H]2OC(CO)[C@@H](O)C(O)[C@@H]2O)C1=O (stereo partly specified) | 4.2 10uM | 76.6 | 73.6%
CCCCCCCCCCCCCC(=O)OC[C@H](O)[C@H]1OC(O)=C(O[C@@H]2OC(CO)[C@@H](O)C(O)[C@@H]2O)C1=O (stereo partly specified) | 4.4 10uM | 87 | 74.1%
CCCCCC(=O)OC[C@H](O)[C@H]1OC(O)=C(O[C@@H]2OC(CO)[C@@H](O)C(O)[C@@H]2O)C1=O (stereo partly specified) | 5.4 10uM | 8.7 | 73.8%
CCCCCCCCCCCCCCCC(=O)OC[C@H](O)[C@H]1OC(=O)C(O)=C1O |  |  | 95.7%
VITAMIN E [listing 1 of 2 here] |  |  | 90.9%
O=C1C(OS(=O)(=O)O)=C(O)O[C@@H]1[C@@H](O)CO |  |  | 0%
O=C1C(OP(=O)(O)O)=C(O)O[C@@H]1[C@@H](O)CO |  |  | 1.5%
CCCCCCCCCCCCCCCC(=O)OC[C@H](O)[C@H]1OC(O)=C(OC(=O)CCCCCCCCCCCCCCC)C1=O |  |  | 23.7%
CCCC(=O)OC[C@H](O)[C@H]1OC(O)=C(O[C@@H]2OC(CO)[C@@H](O)C(O)[C@@H]2O)C1=O (stereo partly specified) | 5.9 10uM | 4 | 69.2%

Now from value to molecule, other results behind:

EC50 [2] | Distribution percent [3] | Molecule | Scavenging activity [1]
4.6 10uM | 83.8 | CCCCCCCCCCCC(=O)OC[C@H](O)[C@H]1OC(O)=C(O[C@@H]2OC(CO)[C@@H](O)C(O)[C@@H]2O)C1=O (stereo partly specified) | 76.2%
5.7 10uM | 43.4 | CCCCCCCC(=O)OC[C@H](O)[C@H]1OC(O)=C(O[C@@H]2OC(CO)[C@@H](O)C(O)[C@@H]2O)C1=O (stereo partly specified) | 76.6%
6.1 10uM | 0 | O=C1C(O[C@@H]2OC(CO)[C@@H](O)C(O)[C@@H]2O)=C(O)O[C@@H]1[C@@H](O)CO (stereo partly specified) | 68.9%
1.9 10uM |  | VITAMIN E [listing 2 of 2 here] | 
4.1 10uM | 87.3 | CCCCCCCCCCCCCCCC(=O)OC[C@H](O)[C@H]1OC(O)=C(O[C@@H]2OC(CO)[C@@H](O)C(O)[C@@H]2O)C1=O (stereo partly specified) | 76.4%
4.4 10uM | 84.6 | CCCCCCCCCCCCCCCCCC(=O)OC[C@H](O)[C@H]1OC(O)=C(O[C@@H]2OC(CO)[C@@H](O)C(O)[C@@H]2O)C1=O (stereo partly specified) | 77.5%
2.2 10uM | 0.7 | O=C1O[C@H]([C@@H](O)CO)C(O)=C1O [ASCORBIC ACID] | 94.3%
